Test results taken from ChEMBL document CHEMBL1124782, “DNA binding by antitumor anthracene derivatives” (J Med Chem, 1990).

Assays:
Nucleic Acid [1] = assay: Apparent binding constant (McGhee-von Hippel) was determined by using spectrophotometric titration; type: nucleic-acid assay; conditions: Bos taurus
How it was run: (§1)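 Calf thymus DNA (<3% protein) titrated by UV-visible absorbance in 0.1 M NaCl, 0.01 M sodium phosphate, 0.001 M EDTA, pH 7.0. Drug stock about 2×10^-4 M. DNA prepared fresh at 5×10^-4 M (base pairs) for each titration. Free and bound drug extinction coefficients came from Beer's law plots. Bound/free data were fitted by McGhee-von Hippel equations or by a cubic spline derivative analysis.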

Nucleic Acid [2] = assay: Cubic spline relative binding strength was determined by using spectrophotometric titration; type: nucleic-acid assay; conditions: Bos taurus; how it was run: as §1
Nucleic Acid [3] = assay: (§2) delta Tm value is the difference between Tm(melting temperature) for calf thymus DNA with drug and without drug(Tm = 71 degree C for DNA alone); type: nucleic-acid assay; conditions: Bos taurus
[4] = pKa value for amino group in the compound; type: physicochemical
How it was run: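 0.2 mmol of compound, as free base or dihydrochloride, was dissolved in 0.0392 N HCl to give 1 mequiv acid beyond full protonation of the amino groups. The solution was stirred and titrated with 0.0242 N NaOH with pH monitoring. Macroscopic pKa was read at 0.5 equiv base per functional group. Poorly soluble material was titrated in very dilute solution.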

Nucleic Acid [5] = assay: as §2; type: functional; conditions: Bos taurus

K app (Nucleic Acid [1]) | Relative binding (Nucleic Acid [2]) | ΔTm (Nucleic Acid [3]) | pKa [4] | pKa ([4]; read-out: pKa1) | pKa ([4]; read-out: pKa2) | pKa ([4]; read-out: pKa3) | pKa ([4]; read-out: pKa4) | SMILES | ΔTm (Nucleic Acid [5])
0.0532 µM⁻¹ | 0.84 | 13 °C | 8 | – | – | – | – | OCCCCCNCc1c2ccccc2c(CNCCCCCO)c2ccccc12 | –
0.1 µM⁻¹ | 0.75 | 12 °C | – | 3.9 | 5.35 | 8.4 | 9.4 | CN(C)CCNCc1c2ccccc2c(CNCCN(C)C)c2ccccc12 | –
– | – | – | – | 3.1 | 4.2 | 8.45 | 9.45 | CN(C)CCN(C)Cc1c2ccccc2c(CN(C)CCN(C)C)c2ccccc12 | 1 °C

Second part, the molecule before the results:

SMILES | K app (Nucleic Acid [1]) | Relative binding (Nucleic Acid [2]) | ΔTm (Nucleic Acid [3]) | pKa [4] | pKa ([4]; read-out: pKa1) | pKa ([4]; read-out: pKa2) | pKa ([4]; read-out: pKa3) | pKa ([4]; read-out: pKa4) | ΔTm (Nucleic Acid [5])
c1ccc2c(CNCCN3CCOCC3)c3ccccc3c(CNCCN3CCOCC3)c2c1 | – | – | – | – | 3.85 | 6.3 | 7.5 | 8.5 | 5 °C
CCN1CCCC(NCc2c3ccccc3c(CNC3CCCN(CC)C3)c3ccccc23)C1 (stereo not given) | 0.0605 µM⁻¹ | 0.75 | 16 °C | – | 2.4 | 3 | 5.2 | 9.15 | –
CN1CCN=C1/C=C/c1c2ccccc2c(/C=C/C2=NCCN2)c2ccccc12 | 8.29 µM⁻¹ | 1.08 | > 20 °C | – | – | – | – | – | –
CNCCN(C)Cc1c2ccccc2c(CN(C)CCNC)c2ccccc12 | – | – | – | – | – | – | – | – | 3 °C
C(=N\NC1=NCCN1)/c1c2ccccc2c(/C=N/NC2=NCCN2)c2ccccc12 [BISANTRENE] | 9.03 µM⁻¹ | 1.03 | 19 °C | – | 6.8 | – | – | – | –
CC(C)N(CCNCc1c2ccccc2c(CNCCN(C(C)C)C(C)C)c2ccccc12)C(C)C | – | – | – | – | – | – | – | – | 9 °C
NCCNCc1c2ccccc2c(CNCCN)c2ccccc12 | 0.27 µM⁻¹ | 0.75 | 14 °C | – | – | – | – | – | –
